Assay results: ChEMBL document CHEMBL1122430, “Nucleosides. 123. Synthesis of antiviral nucleosides: 5-substituted 1-(2-deoxy-2-halogeno-beta-D-arabinofuranosyl)cytosines and -uracils. Some structure-activity relationships” (1983)

Assays:
Format in all cases: functional
[1] = tested on: Human alphaherpesvirus 2; assay: Antiherpetic activity against HSV-2; conditions: read-out: ED50 (the source's name)
Method in brief: (§1)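 Plaque-reduction assay on Vero cell monolayers infected with HSV-1 or HSV-2 (strain G). ED50 is the dose that cuts plaque number by 50%.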

[2] = tested on: Lymphocytic cell line; assay: Inhibition of growth of normal human lymphocytic cells; conditions: read-out: ID50 (the source's name)
[3] = tested on: Human alphaherpesvirus 1; assay: Antiherpetic activity against HSV-1; conditions: read-out: ED50 (the source's name); method in brief: as §1
[4] = Homo sapiens, Lymphocytic cell line

Structure (SMILES): Cc1cn([C@@H]2O[C@H](CO)[C@@H](O)[C@@H]2F)c(=O)nc1N
- EC50 ([1]; Human alphaherpesvirus 2): 800 nM
- IC50 [2, 4]: 0.8 µM
- EC50 ([3]; Human alphaherpesvirus 1): 640 nM

Structure (SMILES): O=c1[nH]c(=O)n([C@@H]2O[C@H](CO)[C@@H](O)[C@H]2F)cc1I
- EC50 ([1]; Human alphaherpesvirus 2): 55 nM
- IC50 [2, 4]: 3.3 µM
- EC50 ([3]; Human alphaherpesvirus 1): 25 nM

Structure (SMILES): O=c1ccn([C@@H]2O[C@H](CO)[C@@H](O)[C@H]2F)c(=O)[nH]1
- EC50 ([1]; Human alphaherpesvirus 2): 6000 nM
- IC50 [2, 4]: > 100 µM
- EC50 ([3]; Human alphaherpesvirus 1): 800 nM

Structure (SMILES): O=c1[nH]c(=O)n([C@H]2O[C@@H](CO)[C@H](O)[C@H]2F)cc1Br
- EC50 ([1]; Human alphaherpesvirus 2): 70 nM
- IC50 [2, 4]: 0.9 µM
- EC50 ([3]; Human alphaherpesvirus 1): 110 nM

Structure (SMILES): Nc1nc(=O)n([C@H]2O[C@@H](CO)[C@H](O)[C@H]2F)cc1Br
- EC50 ([1]; Human alphaherpesvirus 2): 20 nM
- IC50 [2, 4]: 5 µM
- EC50 ([3]; Human alphaherpesvirus 1): 190 nM

Structure (SMILES): Nc1nc(=O)n([C@@H]2O[C@H](CO)[C@@H](O)[C@@H]2Cl)cc1Br
- EC50 ([1]; Human alphaherpesvirus 2): > 100000 nM
- IC50 [2, 4]: > 100 µM
- EC50 ([3]; Human alphaherpesvirus 1): > 100000 nM

Structure (SMILES): Nc1nc(=O)n([C@@H]2O[C@H](CO)[C@@H](O)[C@@H]2Cl)cc1I
- EC50 ([1]; Human alphaherpesvirus 2): 90 nM
- IC50 [2, 4]: 3.5 µM
- EC50 ([3]; Human alphaherpesvirus 1): 3400 nM

Structure (SMILES): Cc1cn([C@@H]2O[C@H](CO)[C@@H](O)[C@@H]2Cl)c(=O)nc1N
- EC50 ([1]; Human alphaherpesvirus 2): 220 nM
- IC50 [2, 4]: 20 µM
- EC50 ([3]; Human alphaherpesvirus 1): > 100000 nM

Structure (SMILES): Cc1cn([C@@H]2O[C@H](CO)[C@@H](O)[C@@H]2Br)c(=O)[nH]c1=O
- EC50 ([1]; Human alphaherpesvirus 2): > 100000 nM
- IC50 [2, 4]: 8 µM
- EC50 ([3]; Human alphaherpesvirus 1): > 100000 nM

Structure (SMILES): Cc1cn([C@@H]2O[C@H](CO)[C@@H](O)[C@@H]2Cl)c(=O)[nH]c1=O
- EC50 ([1]; Human alphaherpesvirus 2): > 100000 nM
- IC50 [2, 4]: > 100 µM
- EC50 ([3]; Human alphaherpesvirus 1): > 100000 nM

Structure (SMILES): Nc1ccn([C@@H]2O[C@H](CO)[C@@H](O)[C@@H]2Cl)c(=O)n1
- EC50 ([1]; Human alphaherpesvirus 2): 3800 nM
- IC50 [2, 4]: 0.006 µM
- EC50 ([3]; Human alphaherpesvirus 1): 110 nM

Structure (SMILES): Nc1ccn([C@@H]2O[C@H](CO)[C@@H](O)[C@@H]2Br)c(=O)n1
- EC50 ([1]; Human alphaherpesvirus 2): 4400 nM
- IC50 [2, 4]: 0.2 µM
- EC50 ([3]; Human alphaherpesvirus 1): 3200 nM

Structure (SMILES): Nc1nc(=O)n([C@@H]2O[C@H](CO)[C@@H](O)[C@@H]2Br)cc1I
- EC50 ([1]; Human alphaherpesvirus 2): 2200 nM
- IC50 [2, 4]: 0.2 µM
- EC50 ([3]; Human alphaherpesvirus 1): 9500 nM

Structure (SMILES): Cc1cn([C@@H]2O[C@H](CO)[C@@H](O)[C@@H]2Br)c(=O)nc1N
- EC50 ([1]; Human alphaherpesvirus 2): 26200 nM
- IC50 [2, 4]: 34 µM
- EC50 ([3]; Human alphaherpesvirus 1): > 100000 nM

Structure (SMILES): Nc1nc(=O)n([C@@H]2O[C@H](CO)[C@@H](O)[C@@H]2Br)cc1Br
- EC50 ([1]; Human alphaherpesvirus 2): > 100000 nM
- IC50 [2, 4]: 4.5 µM
- EC50 ([3]; Human alphaherpesvirus 1): > 100000 nM

Structure (SMILES): Nc1ccn([C@@H]2O[C@H](CO)[C@@H](O)[C@@H]2F)c(=O)n1
- EC50 ([1]; Human alphaherpesvirus 2): 300 nM
- IC50 [2, 4]: 0.6 µM
- EC50 ([3]; Human alphaherpesvirus 1): 120 nM

Structure (SMILES): Nc1nc(=O)n([C@@H]2O[C@H](CO)[C@@H](O)[C@H]2F)cc1I (stereo in doubt; 3A)
- EC50 [1]: 10 nM
- IC50 [2]: 8.6 µM
- EC50 [3]: 10 nM

Structure (SMILES): Nc1nc(=O)n([C@@H]2O[C@H](CO)[C@@H](O)[C@H]2F)cc1I (stereo in doubt; 9)
- EC50 [1]: 27400 nM
- IC50 [2]: 1.9 µM
- EC50 [3]: 17900 nM

Structure (SMILES): Cc1cn([C@@H]2O[C@H](CO)[C@@H](O)[C@@H]2F)c(=O)[nH]c1=O [5-METHYL-2'-FLUOROARAURACIL]
- EC50 ([1]; Human alphaherpesvirus 2): 13 nM
- IC50 [2, 4]: 1 µM
- EC50 ([3]; Human alphaherpesvirus 1): 13 nM
